Experimental data published in ChEMBL document CHEMBL3739286, “Betulinic acid derived hydroxamates and betulin derived carbamates are interesting scaffolds for the synthesis of novel cytotoxic compounds” (Eur J Med Chem, 2015).

Columns and labels:
[1] = Cytotoxicity against mouse NIH/3T3 cells after 96 hrs by SRB assay; assay type: cell-based, NIH3T3
In short: (§1)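 Photometric sulforhodamine B read-out of antiproliferative effect after 96 h of continuous treatment; EC₅₀ values in µM, averaged from three independent experiments each run in triplicate; the assay cut-off is EC₅₀ > 30 µM. Human tumour lines are tested alongside nonmalignant mouse NIH 3T3 fibroblasts.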

[2] = system: A2780; experiment: Cytotoxicity against human A2780 cells after 96 hrs by SRB assay; assay type: functional, cell-based; in short: as §1
[3] = system: MCF7; experiment: Cytotoxicity against human MCF7 cells after 96 hrs by SRB assay; assay type: functional, cell-based; in short: as §1
[4] = Cytotoxicity against human 518A2 cells after 96 hrs by SRB assay; assay type: functional, cell-based; in short: as §1
[5] = system: A549; experiment: Cytotoxicity against human A549 cells after 96 hrs by SRB assay; assay type: functional, cell-based; in short: as §1
[6] = system: HT-29; experiment: Cytotoxicity against human HT-29 cells after 96 hrs by SRB assay; assay type: functional, cell-based; settings: HT-29, 96 h; in short: as §1
[7] = system: HeLa; experiment: Cytotoxicity against human HeLa cells after 96 hrs by SRB assay; assay type: functional, cell-based; in short: as §1
[8] = Mus musculus, NIH3T3, 96 h, read-out: EC50
[9] = Homo sapiens, A2780, 96 h, read-out: EC50
[10] = Homo sapiens, MCF7, 96 h, read-out: EC50
[11] = Homo sapiens, 518A2, 96 h, read-out: EC50
[12] = Homo sapiens, A549, 96 h, read-out: EC50

SMILES	EC50 [1, 8] [µM]	EC50 [2, 9] [µM]	EC50 [3, 10] [µM]	EC50 [4, 11] [µM]	EC50 [5, 12] [µM]	EC50 [6] [µM]	EC50 [7] [µM]	EC50 ([1]; nih3t3)	EC50 ([2]; a2780)	EC50 ([3]; mcf7)	EC50 ([4]; 518a2)	EC50 ([5]; a549)
C=C(C)[C@@H]1CC[C@]2(C(=O)O)CC[C@]3(C)[C@H](CC[C@@H]4[C@@]5(C)CC[C@H](O)C(C)(C)[C@@H]5CC[C@]43C)[C@@H]12 [BETULINIC ACID]	16.1	8.8	10.2	9.4	17.1	–	–	–	–	–	–	–
C=C(C)[C@@H]1CC[C@]2(C(N)=O)CC[C@]3(C)[C@H](CC[C@@H]4[C@@]5(C)CC[C@H](OC(C)=O)C(C)(C)[C@@H]5CC[C@]43C)[C@@H]12	20	5.7	11.1	13.4	12.4	11.5	12	–	–	–	–	–
C=C(C)[C@@H]1CC[C@]2(COC(=O)NCC)CC[C@]3(C)[C@H](CC[C@@H]4[C@@]5(C)CCC(=O)C(C)(C)[C@@H]5CC[C@]43C)[C@@H]12	4.6	8.3	19.7	16.6	20.3	11.5	13.4	–	–	–	–	–
C=CCONC(=O)[C@]12CC[C@@H](C(=C)C)[C@@H]1[C@H]1CC[C@@H]3[C@@]4(C)CCC(=O)C(C)(C)[C@@H]4CC[C@@]3(C)[C@]1(C)CC2	19.7	19.7	18.4	22.4	25	–	–	–	–	–	–	–
C=C(C)[C@@H]1CC[C@]2(C(=O)O)CC[C@]3(C)[C@H](CC[C@@H]4[C@@]5(C)CC[C@H](OC(C)=O)C(C)(C)[C@@H]5CC[C@]43C)[C@@H]12	> 30	18.3	11	4.5	6.2	–	–	–	–	–	–	–
C=C(C)[C@@H]1CC[C@]2(COC(=O)NCCCCCC)CC[C@]3(C)[C@H](CC[C@@H]4[C@@]5(C)CC[C@H](OC(=O)NCCCCCC)C(C)(C)[C@@H]5CC[C@]43C)[C@@H]12	> 30	> 30	> 30	> 30	> 30	> 30	> 30	–	–	–	–	–
C=C(C)[C@@H]1CC[C@]2(COC(=O)NCCC)CC[C@]3(C)[C@H](CC[C@@H]4[C@@]5(C)CC[C@H](OC(=O)NCCC)C(C)(C)[C@@H]5CC[C@]43C)[C@@H]12	> 30	19.4	> 30	> 30	> 30	> 30	> 30	–	–	–	–	–
C=C(C)[C@@H]1CC[C@]2(C(=O)N(C)O)CC[C@]3(C)[C@H](CC[C@@H]4[C@@]5(C)CC[C@H](O)C(C)(C)[C@@H]5CC[C@]43C)[C@@H]12	–	–	–	–	–	–	–	ND(Insoluble)	ND(Insoluble)	ND(Insoluble)	ND(Insoluble)	ND(Insoluble)
C=C(C)[C@@H]1CC[C@]2(COC(=O)NCC)CC[C@]3(C)[C@H](CC[C@@H]4[C@@]5(C)CC[C@H](OC(=O)NCC)C(C)(C)[C@@H]5CC[C@]43C)[C@@H]12 [BIS(ETHYLCARBAMATE)BETULIN]	> 30	5.8	23.3	12.6	10.7	8.3	17.8	–	–	–	–	–
C=C(C)[C@@H]1CC[C@]2(C(=O)NOC)CC[C@]3(C)[C@H](CC[C@@H]4[C@@]5(C)CCC(=O)C(C)(C)[C@@H]5CC[C@]43C)[C@@H]12	12.7	12	13.8	17.2	6.1	–	–	–	–	–	–	–
C=C(C)[C@@H]1CC[C@]2(C(=O)NOC)CC[C@]3(C)[C@H](CC[C@@H]4[C@@]5(C)CC[C@H](OC(C)=O)C(C)(C)[C@@H]5CC[C@]43C)[C@@H]12	9.5	8.9	13.5	8	11.7	–	–	–	–	–	–	–
C=C(C)[C@@H]1CC[C@]2(C(=O)NO)CC[C@]3(C)[C@H](CC[C@@H]4[C@@]5(C)CC[C@H](OC(C)=O)C(C)(C)[C@@H]5CC[C@]43C)[C@@H]12	1.1	1.3	1.4	1.6	1.3	–	–	–	–	–	–	–
C=C(C)[C@@H]1CC[C@]2(COC(=O)NCCC)CC[C@]3(C)[C@H](CC[C@@H]4[C@@]5(C)CCC(=O)C(C)(C)[C@@H]5CC[C@]43C)[C@@H]12	> 30	> 30	> 30	> 30	> 30	> 30	> 30	–	–	–	–	–
C=C(C)[C@@H]1CC[C@]2(COC(=O)Nc3ccccc3)CC[C@]3(C)[C@H](CC[C@@H]4[C@@]5(C)CC[C@H](OC(C)=O)C(C)(C)[C@@H]5CC[C@]43C)[C@@H]12	> 30	> 30	> 30	> 30	> 30	> 30	> 30	–	–	–	–	–
C=CCONC(=O)[C@]12CC[C@@H](C(=C)C)[C@@H]1[C@H]1CC[C@@H]3[C@@]4(C)CC[C@H](O)C(C)(C)[C@@H]4CC[C@@]3(C)[C@]1(C)CC2	6.1	7.3	8.6	6.7	4.1	–	–	–	–	–	–	–
C=C(C)[C@@H]1CC[C@]2(C(=O)N(C)OC)CC[C@]3(C)[C@H](CC[C@@H]4[C@@]5(C)CC[C@H](O)C(C)(C)[C@@H]5CC[C@]43C)[C@@H]12	7.7	7.6	10.2	7.3	19	–	–	–	–	–	–	–
C=C(C)[C@@H]1CC[C@]2(C(=O)NCc3ccccc3)CC[C@]3(C)[C@H](CC[C@@H]4[C@@]5(C)CC[C@H](O)C(C)(C)[C@@H]5CC[C@]43C)[C@@H]12	11.1	11.8	18	> 30	> 30	–	> 30	–	–	–	–	–
C=C(C)[C@@H]1CC[C@]2(C(=O)N(C)O)CC[C@]3(C)[C@H](CC[C@@H]4[C@@]5(C)CC[C@H](OC(C)=O)C(C)(C)[C@@H]5CC[C@]43C)[C@@H]12	2.9	2	2.3	3.5	4.3	–	–	–	–	–	–	–
C=C(C)[C@@H]1CC[C@]2(C(=O)N(C)OC)CC[C@]3(C)[C@H](CC[C@@H]4[C@@]5(C)CC[C@H](OC(C)=O)C(C)(C)[C@@H]5CC[C@]43C)[C@@H]12	17.4	19.3	16.4	17.5	20.1	–	–	–	–	–	–	–
C=C(C)[C@@H]1CC[C@]2(C(=O)N(C)OC)CC[C@]3(C)[C@H](CC[C@@H]4[C@@]5(C)CCC(=O)C(C)(C)[C@@H]5CC[C@]43C)[C@@H]12	26.7	20.7	18.7	> 30	14.5	–	–	–	–	–	–	–
C=C(C)[C@@H]1CC[C@]2(C(=O)NO)CC[C@]3(C)[C@H](CC[C@@H]4[C@@]5(C)CC[C@H](O)C(C)(C)[C@@H]5CC[C@]43C)[C@@H]12	2	3.7	3.9	2.4	5.3	–	–	–	–	–	–	–
C=C(C)[C@@H]1CC[C@]2(C(=O)NOC)CC[C@]3(C)[C@H](CC[C@@H]4[C@@]5(C)CC[C@H](O)C(C)(C)[C@@H]5CC[C@]43C)[C@@H]12	15.2	12.3	21.9	5.8	6.9	–	–	–	–	–	–	–
C=C(C)[C@@H]1CC[C@]2(C(=O)N(C)O)CC[C@]3(C)[C@H](CC[C@@H]4[C@@]5(C)CCC(=O)C(C)(C)[C@@H]5CC[C@]43C)[C@@H]12	5	3	10.2	6.3	6	–	–	–	–	–	–	–
C=C(C)[C@@H]1CC[C@]2(CO)CC[C@]3(C)[C@H](CC[C@@H]4[C@@]5(C)CC[C@H](OC(C)=O)C(C)(C)[C@@H]5CC[C@]43C)[C@@H]12	> 30	11	11.2	15.2	14	–	–	–	–	–	–	–
C=CCONC(=O)[C@]12CC[C@@H](C(=C)C)[C@@H]1[C@H]1CC[C@@H]3[C@@]4(C)CC[C@H](OC(C)=O)C(C)(C)[C@@H]4CC[C@@]3(C)[C@]1(C)CC2	> 30	5.9	12.2	7.6	6.6	–	–	–	–	–	–	–
C=C(C)[C@@H]1CC[C@]2(C(=O)O)CC[C@]3(C)[C@H](CC[C@@H]4[C@@]5(C)CCC(=O)C(C)(C)[C@@H]5CC[C@]43C)[C@@H]12 [BETUNOLIC ACID]	13.1	20.4	25.9	29	25.9	–	–	–	–	–	–	–
C=C(C)[C@@H]1CC[C@]2(COC(C)=O)CC[C@]3(C)[C@H](CC[C@@H]4[C@@]5(C)CC[C@H](OC(C)=O)C(C)(C)[C@@H]5CC[C@]43C)[C@@H]12 [BETULIN DIACETATE]	> 30	> 30	> 30	> 30	> 30	–	–	–	–	–	–	–
C=C(C)[C@@H]1CC[C@]2(CO)CC[C@]3(C)[C@H](CC[C@@H]4[C@@]5(C)CC[C@H](O)C(C)(C)[C@@H]5CC[C@]43C)[C@@H]12 [BETULIN]	> 30	> 30	> 30	> 30	> 30	–	–	–	–	–	–	–
